The values that follow come from ChEMBL document CHEMBL1671701, “Discovery of potent small-molecule inhibitors of multidrug-resistant Plasmodium falciparum using a novel miniaturized high-throughput luciferase-based assay” (Antimicrob Agents Chemother, 2010).

Assay [1] is described as follows: Cytotoxicity activity against human HAEC cells after 24 hrs. In kind it is cell-based.
The subject of another assay is HepG2. The experiment in a line: Cytotoxicity activity against human HepG2 cells after 24 hrs. In kind it is cell-based. Particulars: HepG2, 24 h.
The subject of assay [2] is Plasmodium falciparum. Description: Antiplasmodial activity against Plasmodium falciparum 3D7 infected in RBCs by firefly luciferase reporter gene assay. Type of assay: functional, organism-based. Particulars: Plasmodium falciparum, 3D7. The method, boiled down: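 Sorbitol-synchronised 3D7 expressing firefly luciferase from the HRPII promoter, at 1% late-ring parasitemia and 3% hematocrit in RPMI/albumax II medium. Sixteen 2-fold dilutions from 17 μM to 0.5 nM, 48 h at 37°C under 5% O2/5% CO2/N2. Bright-Glo luminescence is normalised to untreated infected and uninfected-RBC wells. IC50 by four-parameter logistic fit.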

Assay [3] relates to Plasmodium falciparum. Description: Antiplasmodial activity against multidrug-resistant Plasmodium falciparum TM90C2B by SYBR Green 1-based fluorescence assay. In kind it is functional, organism-based. The method, boiled down: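 Resistant TM90C2B parasites are treated over a dose range and growth is read as SYBR green I fluorescence. IC50 comes from a fit of the log dose-response relationship, as the mean of at least three separate experiments.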

For assay [4], the system named is Plasmodium falciparum. Description: Antiplasmodial activity against Plasmodium falciparum 3D7 by SYBR Green 1-based fluorescence assay. In kind it is functional, organism-based.

In the case of `c1cc(CN2CCCCC2)cc(OCCCNc2nc3ccccc3s2)c1` [ZOLANTIDINE], the IC50 was found to be 75000 nM in assay [1] and 76000 nM in the assay on HepG2.

As for `CCNC(=O)N1CCN(CCCC(c2ccc(F)cc2)c2ccc(F)cc2)CC1` [AMPEROZIDE], the IC50 in assay [1] came out at 83000 nM; in the assay on HepG2, 95000 nM.

For the molecule `COc1cccc(N(C(C)=O)C2=C(N(C)C)C(=O)c3ccccc3C2=O)c1`, the IC50 in the assay on Plasmodium falciparum [2] came out at 5.3 nM; in assay [1], 11000 nM; in the assay with Plasmodium falciparum [3] it was 31 nM; with Plasmodium falciparum [4], 35 nM; in the assay with HepG2 it was 13000 nM.

Regarding `O=C1C(O)=C([C@H]2CC[C@H](c3ccc(Cl)cc3)CC2)C(=O)c2ccccc21` [ATOVAQUONE], the IC50 in the assay on Plasmodium falciparum [2] stood at 0.41 nM; with Plasmodium falciparum [3], 12000 nM; in the assay on Plasmodium falciparum [4] it was 0.8 nM.

For `CC(=O)N(C1=C(N(C)C)C(=O)c2ccccc2C1=O)c1ccc(Cl)cc1`, the IC50 turned out to be 14 nM with Plasmodium falciparum [2], 41000 nM in assay [1] and 8100 nM with HepG2.

As to `COc1cccc2c1C(=O)c1c(O)c3c(c(O)c1C2=O)C[C@@](O)(C(=O)CO)C[C@@H]3O[C@H]1C[C@H](N)[C@H](O)[C@H](C)O1` [DOXORUBICIN], the IC50 in assay [1] turned out to be 13000 nM; in the assay with HepG2, 69000 nM.

For the molecule `CC(=O)N(C1=C(N2CCOCC2)C(=O)c2ccccc2C1=O)c1cccc(Cl)c1`, the IC50 in the assay on Plasmodium falciparum [2] was determined as 790 nM; in the assay on Plasmodium falciparum [3] it was 510 nM; with Plasmodium falciparum [4] it was 1800 nM.

With `CC(=O)N(C1=C(N(C)C)C(=O)c2ccccc2C1=O)c1cccc(Cl)c1`, the IC50 worked out at 14 nM in the assay on Plasmodium falciparum [2]; 45000 nM in assay [1]; 72 nM in the assay with Plasmodium falciparum [3]; 140 nM with Plasmodium falciparum [4]; 5100 nM in the assay on HepG2.

As to `CC(=O)N(C1=C(N(C)C)C(=O)c2ccccc2C1=O)c1cccc(F)c1`, the IC50 came out at 11 nM in the assay with Plasmodium falciparum [2], 74 nM with Plasmodium falciparum [3] and 110 nM in the assay on Plasmodium falciparum [4].

Regarding `CC(=O)N(C1=C(N(C)C)C(=O)c2ccccc2C1=O)c1ccc(F)c(F)c1`, the IC50 with Plasmodium falciparum [2] was found to be 25 nM; in the assay on Plasmodium falciparum [3] it was 110 nM; with Plasmodium falciparum [4], 170 nM.

For orientation: IC50 means the point on the concentration scale where inhibition reaches its midpoint. High values mean a need for much substance, low ones inhibition by little substance.
